pIC50: −log10 of the molar value.
Experiments:
Ramos [1] = assay: Antiproliferative activity against human Ramos cells after 72 hrs by CCK-8 assay
Ramos [2] = assay: Induction of apoptosis in human Ramos cells assessed as late apoptotic cells at 20 uM after 72 hrs by Annexin V-FITC/propidium iodide staining based flow cytometry (reference value: 0.5%); format: functional
Ramos [3] = assay: Antitumor activity against human Ramos cells xenografted in CB17/SCID mouse assessed as tumor growth inhibition at 30 mg/kg, po qd for 14 days; format: functional; conditions: 336 h, read-out: TGI
How it was run: (§1)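 Female CB17/SCID mice, 5–6 weeks old and 20–25 g, received 3×10⁶ Ramos cells in 0.1 mL PBS subcutaneously in the right axilla. From day 3 after implantation, dosing was oral at 30 or 60 mg/kg for 14 days; vehicle controls got oral 25% PEG-400. Tumor volume was A×B²/2 from caliper diameters. Tumor weight was taken at sacrifice, and body weight was tracked. n = 5.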

Ramos [4] = assay: Induction of apoptosis in human Ramos cells assessed as total apoptosis rate at 20 uM after 72 hrs by Annexin V-FITC/propidium iodide staining based flow cytometry relative to control
Ramos [5] = assay: Induction of apoptosis in human Ramos cells assessed as early apoptotic cells at 10 uM after 72 hrs by Annexin V-FITC/propidium iodide staining based flow cytometry (reference value: 0.0%); format: functional
Ramos [6] = assay: Induction of apoptosis in human Ramos cells assessed as viable cells at 5 uM after 72 hrs by Annexin V-FITC/propidium iodide staining based flow cytometry (reference value: 98.7%); format: functional; conditions: read-out: Activity
Ramos [7] = assay: Induction of apoptosis in human Ramos cells assessed as necrotic cells at 5 uM after 72 hrs by Annexin V-FITC/propidium iodide staining based flow cytometry (reference value: 0.7%); format: functional
Ramos [8] = assay: Induction of apoptosis in human Ramos cells assessed as viable cells at 20 uM after 72 hrs by Annexin V-FITC/propidium iodide staining based flow cytometry (reference value: 98.7%); format: functional; conditions: read-out: Activity
Ramos [9] = assay: Induction of apoptosis in human Ramos cells assessed as total apoptosis rate at 10 uM after 72 hrs by Annexin V-FITC/propidium iodide staining based flow cytometry relative to control
NAMALVA = assay: Antiproliferative activity against human NAMALWA cells after 72 hrs by CCK-8 assay; format: functional, cell-based
How it was run: (§2)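 CCK-8 viability assay. Cells were seeded at 3000/well in RPMI-1640 with 10% FBS at 37 °C, 5% CO2, for 4 h before treatment. Exposure was 72 h at five concentrations (1.25, 5, 10, 20, 40 µM), each in five replicates. Absorbance was read at 450 nm. IC50 came from dose-response curves, as the mean of at least three separate experiments.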

Ramos [10] = assay: Antiproliferative activity against human Ramos cells assessed as inhibition of cell viability at 20 uM after 72 hrs by CCK-8 assay; format: functional; how it was run: as §2
PBMC = assay: Cytotoxicity against human PBMCs assessed as induction of morphological changes at <10 uM after 24 hrs by AO/PI staining-based phase contrast microscopy; format: cell-based
[11] = molecular target: Tyrosine-protein kinase BTK (Homo sapiens, UniProt Q06187); assay: Inhibition of BTK phosphorylation in human NAMALWA cells after 48 hrs by immunoblot analysis; format: cell-based
How it was run: (§3)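 Namalwa cells were treated with 1, 5 or 10 µM for 48 h. Lysates were cleared at 14,000 g for 15 min at 4 °C, and 50 µg of protein was run on 8–12% SDS-PAGE and transferred to PVDF. Membranes were blocked in 5% milk for 2 h and incubated with primary antibody overnight at 4 °C. Detection was by ECL, with band IOD normalized to β-actin.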

Ramos [12] = assay: Antitumor activity against human Ramos cells xenografted in CB17/SCID mouse assessed as tumor growth inhibition at 60 mg/kg, po qd for 14 days; format: functional; conditions: 336 h, read-out: TGI; how it was run: as §1
Ramos [13] = assay: Induction of apoptosis in human Ramos cells assessed as viable cells at 10 uM after 72 hrs by Annexin V-FITC/propidium iodide staining based flow cytometry (reference value: 98.7%); format: functional; conditions: read-out: Activity
Ramos [14] = assay: Induction of apoptosis in human Ramos cells assessed as late apoptotic cells at 10 uM after 72 hrs by Annexin V-FITC/propidium iodide staining based flow cytometry (reference value: 0.5%); format: functional
Ramos [15] = assay: Induction of apoptosis in human Ramos cells assessed as total apoptosis rate at 5 uM after 72 hrs by Annexin V-FITC/propidium iodide staining based flow cytometry relative to control
[16] = molecular target: T1, Tyrosine-protein kinase JAK3 (Homo sapiens) (UniProt P52333); assay: Inhibition of JAK3 in human NAMALWA cells assessed as reduction in STAT3 phosphorylation after 48 hrs by immunoblot analysis; format: cell-based; how it was run: as §3
T1 sequence (whole entry): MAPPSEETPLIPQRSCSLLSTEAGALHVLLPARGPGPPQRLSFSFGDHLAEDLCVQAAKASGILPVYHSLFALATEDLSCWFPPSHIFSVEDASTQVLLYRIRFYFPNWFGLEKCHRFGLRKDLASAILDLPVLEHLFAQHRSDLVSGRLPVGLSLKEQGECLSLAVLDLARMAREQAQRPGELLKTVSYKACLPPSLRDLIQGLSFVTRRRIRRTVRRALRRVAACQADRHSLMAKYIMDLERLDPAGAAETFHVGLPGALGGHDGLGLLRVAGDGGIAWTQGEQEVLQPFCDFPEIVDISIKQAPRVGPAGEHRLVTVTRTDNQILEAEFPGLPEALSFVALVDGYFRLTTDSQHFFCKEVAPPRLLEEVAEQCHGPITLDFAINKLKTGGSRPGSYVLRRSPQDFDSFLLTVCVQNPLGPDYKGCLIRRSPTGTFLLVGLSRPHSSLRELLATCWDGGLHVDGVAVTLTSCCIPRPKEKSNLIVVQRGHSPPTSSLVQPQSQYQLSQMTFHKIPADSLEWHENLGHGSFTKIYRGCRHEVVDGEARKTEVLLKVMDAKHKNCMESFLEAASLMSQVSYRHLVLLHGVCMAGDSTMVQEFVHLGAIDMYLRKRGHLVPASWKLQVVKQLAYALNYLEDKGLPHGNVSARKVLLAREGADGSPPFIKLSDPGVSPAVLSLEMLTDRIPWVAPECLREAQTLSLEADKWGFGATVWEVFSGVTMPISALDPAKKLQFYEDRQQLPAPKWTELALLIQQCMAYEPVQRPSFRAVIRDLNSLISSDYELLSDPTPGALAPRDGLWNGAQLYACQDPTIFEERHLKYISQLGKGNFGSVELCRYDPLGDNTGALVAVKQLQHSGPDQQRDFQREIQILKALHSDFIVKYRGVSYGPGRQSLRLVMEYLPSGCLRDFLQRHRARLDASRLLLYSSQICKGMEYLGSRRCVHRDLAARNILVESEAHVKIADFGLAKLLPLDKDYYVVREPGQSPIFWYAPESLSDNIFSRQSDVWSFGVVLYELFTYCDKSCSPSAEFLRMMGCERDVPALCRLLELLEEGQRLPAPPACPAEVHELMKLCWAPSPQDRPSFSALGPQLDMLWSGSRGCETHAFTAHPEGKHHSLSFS

Sequence of Tyrosine-protein kinase BTK (Q06187 whole entry): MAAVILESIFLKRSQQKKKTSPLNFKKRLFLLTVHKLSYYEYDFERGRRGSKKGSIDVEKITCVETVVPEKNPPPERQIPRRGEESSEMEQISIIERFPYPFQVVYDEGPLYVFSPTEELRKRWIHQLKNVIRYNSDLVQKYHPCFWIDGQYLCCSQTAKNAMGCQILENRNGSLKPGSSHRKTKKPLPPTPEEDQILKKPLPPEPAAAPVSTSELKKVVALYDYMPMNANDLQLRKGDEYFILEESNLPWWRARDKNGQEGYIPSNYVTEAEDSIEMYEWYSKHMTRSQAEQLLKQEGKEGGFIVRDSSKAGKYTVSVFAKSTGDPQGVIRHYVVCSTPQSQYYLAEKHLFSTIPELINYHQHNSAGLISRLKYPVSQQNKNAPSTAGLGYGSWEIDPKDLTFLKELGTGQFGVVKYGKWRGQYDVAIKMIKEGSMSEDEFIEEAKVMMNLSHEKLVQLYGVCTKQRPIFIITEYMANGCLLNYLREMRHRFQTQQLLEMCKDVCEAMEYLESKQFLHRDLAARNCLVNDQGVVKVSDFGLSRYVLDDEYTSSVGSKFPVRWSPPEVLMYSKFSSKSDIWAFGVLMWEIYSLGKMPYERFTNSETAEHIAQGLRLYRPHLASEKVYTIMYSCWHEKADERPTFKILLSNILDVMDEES

pIC50 (Ramos [1])	inhibition [11]	inhibition [16]	SMILES	Activity (Ramos [2]) [%]	inhibition in vivo at 30 mg/kg (Ramos [3]) [%]	Activity (Ramos [4]) [%]	Activity (Ramos [5]) [%]	viability at 5 µM (Ramos [6]) [%]	Activity (Ramos [7]) [%]	viability at 20 µM (Ramos [8]) [%]	Activity (Ramos [9]) [%]	pIC50 (NAMALVA)	inhibition at 20 µM (Ramos [10]) [%]	Activity (PBMC)	inhibition in vivo at 60 mg/kg (Ramos [12]) [%]	viability at 10 µM (Ramos [13]) [%]	Activity (Ramos [14]) [%]	Activity (Ramos [15]) [%]
5.61	Dose-dependent effect	Dose-dependent effect	C=CC(=O)Nc1cccc(Nc2nc(Nc3ccc(OCC(=O)N4CCOCC4)c(Cl)c3)ncc2Cl)c1	14.4	24.4	79.5	59	37.2	0.9	20.1	69.9	5.19	91	Non-Toxic	36.6	29	10.9	61.8
5.31	Dose-dependent effect	Dose-dependent effect	C=CC(=O)Nc1cccc(Nc2nc(Nc3ccc(OCCCN4CCOCC4)cc3)ncc2Cl)c1	18.6	36.6	80.2	67.6	34.4	6.6	16.3	77.2	5.08	91	Non-Toxic	47.5	20.1	9.6	59
